Data from PMC4954844 (European Journal of Drug Metabolism and Pharmacokinetics, 2015).
Like-named read-outs stand apart in the source and are kept apart here.

Tests used:
[1] = format: in vivo, male Crl:CD-1 mice
Outline: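 Male Crl:CD-1 mice (8–10 weeks, bred in-house) were fasted overnight with water and dosed at 50 mg/kg into the tail vein. 3–4 per time point were exsanguinated up to 60 min. Serum was clotted at room temperature, then spun. Brain, muscle, kidneys, liver, gut and lungs were homogenized 1:4 w/v in 0.1 M PBS. Samples were stored at −80 °C.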

[2] = Urinary excretion of unchanged LSF in mice; format: in vivo; details: 50 mg/kg i.v., within 4 h, unpublished data
Outline: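 Three mice received 50 mg/kg intravenously and were housed in metabolic cages. All urine was collected at 2 and 4 h post-dose with volumes recorded. Unchanged drug was quantified by the chiral HPLC-UV method after validation for murine urine, expressed as percent of dose excreted within 4 h.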

[3] = PBPK simulation and clearance scaling of LSF to a 70-kg human subject
[4] = Human pharmacokinetic study of LSF; format: in vivo; details: plasma, iv, 3 mg/kg
[5] = system: human liver microsomes (CYP3A4, CYP2A6); details: biphasic, cited from earlier work
[6] = system: human liver microsomes (CYP1A2 and a non-cytochrome P450 enzyme); details: biphasic, ref Lee and Slattery [1997]; cited from earlier work
[7] = ref Nicklasson et al. [2002], cited from earlier work
[8] = ref Bursten et al. [1998], cited from earlier work
[9] = mice, ref Wyska et al. [2007], cited from earlier work
[10] = mice, final PBPK model estimate
[11] = CYP2A6, ref Shin and Slattery [1998]
[12] = CYP3A4, ref Shin and Slattery [1998]

Compound: C[C@@H](O)CCCCn1c(=O)c2c(ncn2C)n(C)c1=O [LSF, (−)-R-1-(5-hydroxyhexyl)-3,7-dimethylxanthine]
- Kp ([1]; male, Crl:CD-1, mouse, brain/serum, iv, 50 mg/kg): 0.345
- Kp ([1]; male, Crl:CD-1, mouse, gut/serum, iv, 50 mg/kg): 0.892
- clearance ([1]; male, Crl:CD-1, mouse, intravenous, 50 mg/kg): 5.43 mL/min
- concentration at 60 min ([1]; male, Crl:CD-1, mouse, iv, 50 mg/kg): < 1000 ng/mL
- Kp ([1]; male, Crl:CD-1, mouse, kidneys/serum, iv, 50 mg/kg): 0.777
- Kp ([1]; male, Crl:CD-1, mouse, liver/serum, iv, 50 mg/kg): 0.859
- Kp ([1]; male, Crl:CD-1, mouse, lungs/serum, iv, 50 mg/kg): 0.758
- Kp ([1]; male, Crl:CD-1, mouse, muscle/serum, iv, 50 mg/kg): 0.64
- clearance ([1]; male, Crl:CD-1, mouse, serum, iv, 50 mg/kg): 1.44 mL/min
- K M (LSF concentration at 50 % of the maximum rate of metabolism) [1, 10]: 1.777 µg/mL
- V max (maximum rate of metabolism) [1, 10]: 9.644 µg/min
- mean percentage of LSF dose excreted unchanged with urine [2]: 0.71 ± 0.13%
- in vivo whole liver intrinsic clearance ([3]; calculated from human liver microsome Vmax/KM data and Eq. 11): 1,545.24 ml/min
- plasma hepatic clearance ([3]; calculated from the in vivo intrinsic clearance (Eq. 12)): 477.54 mL/min
- clearance [4]: 1280 mL/min
- K M, lisofylline diol formation, high K M enzyme [5, 11]: 4230 µM
- V max, lisofylline diol formation, high K M enzyme [5, 11]: 0.429 nmol/min/mg of protein
- K M, lisofylline diol formation, low K M enzyme [5, 12]: 23 µM
- V max, lisofylline diol formation, low K M enzyme [5, 12]: 0.0565 nmol/min/mg of protein
- K M, formation of pentoxifylline from LSF, second (high K M) enzyme [6]: 158 µM
- V max, formation of pentoxifylline from LSF, second (high K M) enzyme [6]: 0.928 nmol/min/mg
- fraction unbound (fu) in human plasma ([7]; human plasma): 0.54
- blood to plasma LSF concentration ratio (CB/Cp) ([7]; human): 0.77
- maximum concentration (C max), observed ([8]; human subjects, oral 6 mg/kg): 226 ± 99.10 ng/mL
- time to C max, observed ([8]; human subjects, oral 6 mg/kg): 0.53 ± 0.26 h
- bioavailability ([8]; humans, oral): 5.9%
- first-order absorption rate constant (ka) ([9]; oral administration): 0.024 min⁻¹
- fraction of the dose absorbed following oral administration (F) ([9]; oral administration): 0.16
- bioavailability ([9]; oral): 16%
